Measurements: article PMC6500982 (Cancer Science, 2019)

Assay: Safety and tolerability
Format: in vivo, human
Procedure, shortened: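 Patients (enrolled January 2015–February 2016) received oral test compound in four cohorts: 160, 320 or 480 mg QD, or 300 mg BID. Dosing continued until progression, unacceptable AEs or consent withdrawal. AEs were graded by CTCAE v4.0, alongside laboratory tests, vital signs and ECGs. The safety population was all patients receiving ≥1 dose.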

## CC#CC(=O)N1CC[C@@H](n2c(=O)n(-c3ccc(Oc4ccccc4)cc3)c3c(N)ncnc32)C1 [tirabrutinib]
160 mg QD N = 3
  All AEs, Any grade: 3 (100.0) n (%)
  All AEs, Grade ≥3: 1 (33.3) n (%)
  Anemia, Any grade: 0 n (%)
  Anemia, Grade ≥3: 0 n (%)
  Arthralgia, Any grade: 1 (33.3) n (%)
  Arthralgia, Grade ≥3: 0 n (%)
  Aspartate aminotransferase increased, Any grade: 0 n (%)
  Aspartate aminotransferase increased, Grade ≥3: 0 n (%)
  Constipation, Any grade: 0 n (%)
  Constipation, Grade ≥3: 0 n (%)
  Cystitis, Any grade: 0 n (%)
  Cystitis, Grade ≥3: 0 n (%)
  Diarrhea, Any grade: 0 n (%)
  Diarrhea, Grade ≥3: 0 n (%)
  Dysgeusia, Any grade: 0 n (%)
  Dysgeusia, Grade ≥3: 0 n (%)
  Gamma‐glutamyltransferase increased, Any grade: 0 n (%)
  Gamma‐glutamyltransferase increased, Grade ≥3: 0 n (%)
  Headache, Any grade: 1 (33.3) n (%)
  Headache, Grade ≥3: 0 n (%)
  Hypokalemia, Any grade: 0 n (%)
  Hypokalemia, Grade ≥3: 0 n (%)
  Hypophosphatemia, Any grade: 0 n (%)
  Hypophosphatemia, Grade ≥3: 0 n (%)
  Insomnia, Any grade: 0 n (%)
  Insomnia, Grade ≥3: 0 n (%)
  Leukopenia, Any grade: 0 n (%)
  Leukopenia, Grade ≥3: 0 n (%)
  Lymphopenia, Any grade: 0 n (%)
  Lymphopenia, Grade ≥3: 0 n (%)
  Malaise, Any grade: 2 (66.7) n (%)
  Malaise, Grade ≥3: 0 n (%)
  Myalgia, Any grade: 2 (66.7) n (%)
  Myalgia, Grade ≥3: 0 n (%)
  Nasopharyngitis, Any grade: 1 (33.3) n (%)
  Nasopharyngitis, Grade ≥3: 0 n (%)
  Nausea, Any grade: 0 n (%)
  Nausea, Grade ≥3: 0 n (%)
  Neutropenia, Any grade: 1 (33.3) n (%)
  Neutropenia, Grade ≥3: 1 (33.3) n (%)
  Pharyngitis, Any grade: 1 (33.3) n (%)
  Pharyngitis, Grade ≥3: 0 n (%)
  Pyrexia, Any grade: 0 n (%)
  Pyrexia, Grade ≥3: 0 n (%)
  Rash, Any grade: 1 (33.3) n (%)
  Rash, Grade ≥3: 0 n (%)
  Thrombocytopenia, Any grade: 0 n (%)
  Thrombocytopenia, Grade ≥3: 0 n (%)
  Upper respiratory tract inflammation, Any grade: 1 (33.3) n (%)
  Upper respiratory tract inflammation, Grade ≥3: 0 n (%)
  Vomiting, Any grade: 0 n (%)
  Vomiting, Grade ≥3: 0 n (%)
300 mg BID N = 7
  All AEs, Any grade: 7 (100.0) n (%)
  All AEs, Grade ≥3: 3 (42.9) n (%)
  Anemia, Any grade: 1 (14.3) n (%)
  Anemia, Grade ≥3: 1 (14.3) n (%)
  Arthralgia, Any grade: 1 (14.3) n (%)
  Arthralgia, Grade ≥3: 0 n (%)
  Aspartate aminotransferase increased, Any grade: 1 (14.3) n (%)
  Aspartate aminotransferase increased, Grade ≥3: 0 n (%)
  Constipation, Any grade: 1 (14.3) n (%)
  Constipation, Grade ≥3: 0 n (%)
  Cystitis, Any grade: 1 (14.3) n (%)
  Cystitis, Grade ≥3: 0 n (%)
  Diarrhea, Any grade: 2 (28.6) n (%)
  Diarrhea, Grade ≥3: 0 n (%)
  Dysgeusia, Any grade: 1 (14.3) n (%)
  Dysgeusia, Grade ≥3: 0 n (%)
  Gamma‐glutamyltransferase increased, Any grade: 1 (14.3) n (%)
  Gamma‐glutamyltransferase increased, Grade ≥3: 0 n (%)
  Headache, Any grade: 1 (14.3) n (%)
  Headache, Grade ≥3: 0 n (%)
  Hypokalemia, Any grade: 0 n (%)
  Hypokalemia, Grade ≥3: 0 n (%)
  Hypophosphatemia, Any grade: 0 n (%)
  Hypophosphatemia, Grade ≥3: 0 n (%)
  Insomnia, Any grade: 3 (42.9) n (%)
  Insomnia, Grade ≥3: 0 n (%)
  Leukopenia, Any grade: 0 n (%)
  Leukopenia, Grade ≥3: 0 n (%)
  Lymphopenia, Any grade: 0 n (%)
  Lymphopenia, Grade ≥3: 0 n (%)
  Malaise, Any grade: 0 n (%)
  Malaise, Grade ≥3: 0 n (%)
  Myalgia, Any grade: 0 n (%)
  Myalgia, Grade ≥3: 0 n (%)
  Nasopharyngitis, Any grade: 1 (14.3) n (%)
  Nasopharyngitis, Grade ≥3: 0 n (%)
  Nausea, Any grade: 2 (28.6) n (%)
  Nausea, Grade ≥3: 0 n (%)
  Neutropenia, Any grade: 0 n (%)
  Neutropenia, Grade ≥3: 0 n (%)
  Pharyngitis, Any grade: 1 (14.3) n (%)
  Pharyngitis, Grade ≥3: 0 n (%)
  Pyrexia, Any grade: 2 (28.6) n (%)
  Pyrexia, Grade ≥3: 0 n (%)
  Rash, Any grade: 1 (14.3) n (%)
  Rash, Grade ≥3: 0 n (%)
  Thrombocytopenia, Any grade: 0 n (%)
  Thrombocytopenia, Grade ≥3: 0 n (%)
  Upper respiratory tract inflammation, Any grade: 0 n (%)
  Upper respiratory tract inflammation, Grade ≥3: 0 n (%)
  Vomiting, Any grade: 2 (28.6) n (%)
  Vomiting, Grade ≥3: 0 n (%)
320 mg QD N = 3
  All AEs, Any grade: 3 (100.0) n (%)
  All AEs, Grade ≥3: 2 (66.7) n (%)
  Anemia, Any grade: 0 n (%)
  Anemia, Grade ≥3: 0 n (%)
  Arthralgia, Any grade: 1 (33.3) n (%)
  Arthralgia, Grade ≥3: 0 n (%)
  Aspartate aminotransferase increased, Any grade: 0 n (%)
  Aspartate aminotransferase increased, Grade ≥3: 0 n (%)
  Constipation, Any grade: 1 (33.3) n (%)
  Constipation, Grade ≥3: 0 n (%)
  Cystitis, Any grade: 1 (33.3) n (%)
  Cystitis, Grade ≥3: 0 n (%)
  Diarrhea, Any grade: 1 (33.3) n (%)
  Diarrhea, Grade ≥3: 0 n (%)
  Dysgeusia, Any grade: 0 n (%)
  Dysgeusia, Grade ≥3: 0 n (%)
  Gamma‐glutamyltransferase increased, Any grade: 1 (33.3) n (%)
  Gamma‐glutamyltransferase increased, Grade ≥3: 0 n (%)
  Headache, Any grade: 0 n (%)
  Headache, Grade ≥3: 0 n (%)
  Hypokalemia, Any grade: 0 n (%)
  Hypokalemia, Grade ≥3: 0 n (%)
  Hypophosphatemia, Any grade: 0 n (%)
  Hypophosphatemia, Grade ≥3: 0 n (%)
  Insomnia, Any grade: 0 n (%)
  Insomnia, Grade ≥3: 0 n (%)
  Leukopenia, Any grade: 2 (66.7) n (%)
  Leukopenia, Grade ≥3: 2 (66.7) n (%)
  Lymphopenia, Any grade: 1 (33.3) n (%)
  Lymphopenia, Grade ≥3: 1 (33.3) n (%)
  Malaise, Any grade: 0 n (%)
  Malaise, Grade ≥3: 0 n (%)
